Source: PubChem (Broad Institute)
FN deposit inh: inhibitors of fibronectin matrix deposition, primary screen, AH1F cells, Alexa488-fibronectin fluorescence, plate reader; 0.086% of 350,000 active; AH1F fibroblasts, overnight; inhibition, % at 12.6 µM;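 active = mean inhibition across replicates of 30% or more, regardless of how many single replicates reach that level; inconclusive = mean under 30% yet at least half of replicates reach 30%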;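 also: positive control wells lacked labelled fibronectin entirely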
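Assay system: AH1F fibroblast monolayer, labelled fibronectin deposition. Amount: 10000 cells per well. Also added: labelled fibronectin 24 nM. Compound: single-point pinned compound. Incubation: cell attachment 1 h, compound and FN exposure overnight. Detection: fluorescence after three HBSS washes, excitation 485 nm, emission 525 nm. Read-out: inhibition of fibronectin deposition signal.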
PglD inh: C. jejuni PglD acetyltransferase inhibitors, primary screen, biochemical, DTNB colorimetric, single point; inhibition, % at 12.5 µM; AID 602405, 2012; 0.098% of 360,000 active; UDP-N-acetylbacillosamine N-acetyltransferase PglD (Campylobacter jejuni); purified PglD enzyme, DTNB colorimetric CoA detection; in the data active = inhibition above about 16%, passing the limit was not always enough; inconclusive = no clear call, values can overlap the other calls
DENV2 CPE rescue: inhibitors of DENV2 cytopathic effect, primary screen, cell-based, plate reader, single concentration | DENV2-infected cells, cytopathic effect rescue | 1.7% of 350,000 active | CPE inhibition, % at 9.99 µM; in the data active = CPE inhibition above about 20%, passing the limit was not always enough; inconclusive = no clear call, values can overlap the other calls; tested in BHK-21 cells;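 also: 0% = median of neutral control wells and 100% = median of positive control wells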
rRNA inh HTS: reduced GFP signal of wild-type E. coli, primary screen, bacterial rRNA inhibitor project, GFP/RFP fluorescence, OD600, single point. AID 720706, 2013. E. coli WT GFP vs humanized-ribosome RFP mutants, 24 h; stronger effect = lower value; DMSO median 0, no signal -100. 1.6% of 350,000 active. GFP signal change (wild-type ribosome), % (no concentration beside the values);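 active = significant combined selectivity score with lowered wild-type GFP, culture density cut under 30%, mutant RFP and density less affected; inactive = any of these conditions unmet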
HIV Env fusion: inhibitors of HIV-1 Env-driven cell-cell fusion, primary screen, HeLa-JRFL effector, CEM21 target cells, luciferase | inhibition, % at 12.3 µM | 1.1% of 360,000 active | AID 651610, 2012;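 active = mean replicate inhibition score of at least 50 and every replicate individually at or above 50; inconclusive = only one of the two criteria met; inactive = mean below 50 and not all replicates reaching 50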;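 also: 0% = plate neutral controls and 100% = maraviroc near 300 nM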
PGC1a acetyl inh: inhibitors of PGC1a acetylation signal, primary screen, cell-based, U2OS, AlphaScreen, inhibitor mode | AlphaScreen anti-acetyl-lysine; with virally co-expressed GCN5 acetyltransferase | inhibition, % at 15.6 µM | 0.17% of 350,000 active;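 active = every replicate shows inhibition of at least 40%; inconclusive = mean inhibition at least 40% but some replicate below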;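 also: 0% = neutral control wells and 100% = positive control wells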
* = called active by the depositor; ? = inconclusive; . = no result shown; ! = not active in a repeat; [ ] = remark or other dose. Compounds with a hit are over-represented: about 3.5% of the library has one in this group of screens.

SMILES	FN deposit inh	PglD inh	DENV2 CPE rescue	rRNA inh HTS	HIV Env fusion	PGC1a acetyl inh
CCOC(=O)c1c(CSC(=N)N)n(-c2ccccc2)c2cc(Br)c(OC(C)=O)cc12	3	.	5	-43*	17	.
COc1ccc2c(c1)OC[C@H]1[C@H]2N2C(=O)c3ccc(F)cc3NC(=O)[C@@]2(C)[C@H]1c1ccccc1	11	7	55*	-5	-11	-14
Cc1noc(C)c1S(=O)(=O)Nc1ccc2c(c1)C(=O)N([C@@H](C)CO)C[C@@H](C)[C@H](CN(C)C(=O)Cc1ccccc1)OCCCC[C@H](C)O2	.	0	9	-2	3[16.7 µM]	27
Cc1cc(OCC(=O)NC(C)C)cc(C)c1Br	-2	.	-15	-10	.	.
CCCN1C[C@H](C)[C@@H](OC)CN(C)C(=O)c2ccc(NS(C)(=O)=O)cc2OC[C@H]1C	0	1	27*	0	5[16.7 µM]	.
O=C(Nc1ccc(Br)cn1)c1cccc(S(=O)(=O)N2CCCC2)c1	.	-3	?	-13	56*	-4
O=C(C[C@H]1CC[C@H]2[C@@H](COC[C@@H](O)CN2C(=O)c2ccc(F)cc2)O1)NCCCN1CCOCC1	-1	5	20*	0	.	-8
CCOc1ccc(NC(=S)NCc2ccco2)cc1	1	.	10	-19*	-4	3
Cc1ccccc1S(=O)(=O)N1[C@@H]2CNC[C@H]1C2c1ccc(/C=C/c2ccccc2)cc1 (stereo not given in full)	0	.	25*!	1	.	-5
CCOC(=O)C1=CC[C@@H](c2cccc(Br)c2)N(S(=O)(=O)c2ccc(F)cc2)[C@H]1c1cccc(Cl)c1	-2	.	-3	4	60*	.
CCOC(=O)c1ccc(NC2=CC(=O)CC(c3ccco3)C2)cc1 (stereo not given)	7	.	5	-22*	-24	7
COc1ccc(-c2nnn(CC(=O)N3CCN(c4ccccc4OC)CC3)n2)cc1OC	5	-1	-2	-17*	-5	4
CCc1cc(-c2nnn(-c3cc(C(C)C)ccc3C)c2CC)ccc1-c1cn(CCc2c[nH]c3ccccc23)nn1	-13	-1	3	.	84*	-2
Cc1ccc(NS(=O)(=O)c2ccc3c(c2)NC(=O)CCS3)cc1F	-1	0	-4	-8	-2	-8
C[C@H]1CN([C@@H](C)CO)C(=O)CCCn2cc(nn2)CO[C@H]1CN(C)C(=O)CCCN(C)C	3	-1	-7	-5	.	-3
C[C@H](CO)N1C[C@H](C)[C@@H](CN(C)C(=O)Cc2cccnc2)Oc2cc(C#Cc3ccccc3F)ccc2S1(=O)=O	2	.	4	-6	.	-6
CC(=O)c1cccc(NC(=S)NCCCCc2ccccc2)c1	4	1	-3	-34*	1	-19
CCOc1ccccc1NC(=S)NNS(=O)(=O)c1c(C)cc(C)cc1C	1	.	4	-16*	4	.
Cc1ccc(NC(=O)/C=C/c2ccc3c(c2)OCO3)cc1S(=O)(=O)N1CCOCC1	9	4	.	-20*	16	-1
COc1ccc(-n2c(C)cc(C(=O)COC(=O)Cc3n[nH]c(=O)c4ccccc34)c2C)cc1	3	.	-2	-20	.	.
COc1ccc(S(=O)(=O)Nc2cccc3c2O[C@@H](CN(C)S(=O)(=O)c2cccs2)[C@H](C)CN([C@@H](C)CO)C3=O)cc1	.	-2	2	1	19[16.7 µM]	-8
CN(C)CC(=O)N[C@@H]1C=C[C@@H](CC(=O)NCCN2CCCCC2)O[C@H]1CO	-6	2	4	6	-11[16.7 µM]	-11
Cc1cccc(Nc2nc(N)c([N+](=O)[O-])c(N3CCOCC3)n2)c1	11	1	-2	-24*	.	.
COc1ccc(-n2cc(-c3ccc(OC(F)F)cc3)[n+]3c2CCCCC3)cc1	.	.	.	-2	23	.
COc1cc(F)ccc1-c1cc(C(=O)NCc2ccc(C(F)(F)F)cc2)[nH]n1	0	4	1	-16	-25	-28
SMILES	FN deposit inh	PglD inh	DENV2 CPE rescue	rRNA inh HTS	HIV Env fusion	PGC1a acetyl inh
CCN(CC)CC#CCC(O)(c1ccccc1)c1ccccc1	16	.	-2	-1	-5	-19
Cc1cccc(C)c1OCC(O)CNC(C)C (stereo not given)	.	-5	.	.	.	-8
COc1ccc(/C=N\NC(=O)c2ccccc2)cc1COc1ccc(F)cc1	.	1	2	-10	18	.
COc1ccc2c3c(n(C)c2c1)[C@H](CO)N(C(=O)NC1CCCCC1)CC31CCN(C)CC1	3	.	1	7	.	-3
O=C(CCCN1C(=O)/C(=C\c2cccs2)SC1=S)NNC(=O)c1ccncc1	0	.	-2	12	-4	1
COc1ccc(CN(C)C(=S)Nc2ccc(OC(F)F)cc2)cc1	4	-4	2	-20	-4	-4
CC(C)C(=O)Nc1nnc(S(=O)(=O)N2CCc3ccccc32)s1	-6	-4	107*	8	-19	0
CCOc1ccc(Oc2nc(NCC(C)C)nc(OC)n2)nn1	-10	-2	36*	11	-34	6
C[C@@H]1CN([C@@H](C)CO)C(=O)Cc2cc(NS(C)(=O)=O)ccc2O[C@H]1CN(C)Cc1ccc(C(F)(F)F)cc1	-1	-3	20*	-1	36[16.7 µM]	2
Cc1ccc(S(=O)(=O)Nc2ccc3c(c2)C(=O)N([C@@H](C)CO)C[C@H](C)[C@@H](CN(C)S(=O)(=O)c2c(C)noc2C)OCCCC[C@@H](C)O3)cc1	-2	-2	-11	0	-20[16.7 µM]	18
Cn1nc(C(C)(C)C)cc1C(=O)NCc1ccc(N2CCCC2=O)cc1	3	-5	.	.	64*	-10
CCC(=O)N[C@@H]1C=C[C@H](CC(=O)NCC2CCCCC2)O[C@H]1CO	.	2	-1	0	-28[16.7 µM]	11
CCC(=O)N1CC[C@@H]2[C@H]1c1cc(-c3cccc(C#N)c3)ccc1N[C@@H]2CO	9	2	-3	12	.	-1
CO[C@@H]1CN(C)C(=O)c2cc(NC(=O)c3ccc(Oc4ccccc4)cc3)ccc2OC[C@H](C)NC[C@@H]1C	14	-5	22*	-5	16[16.7 µM]	5
